Assay results published in PubChem BioAssay AID624104 (Broad Institute, 2012).
Active and inactive are the calls of the source.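 The calls were made as follows: active = fitted curve reaches a 35% growth drop -35 below twice the top tested dose; inactive = activity in the wrong direction, or the rest.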

Tested on: not listed separately
Experiment: growth delay of efflux-deficient P. aeruginosa under iron chelation, dose response, PAK mexAB-OprM pump mutant, OD600, dry powder, set 2 (AID 624104)
Details: P. aeruginosa PAK mexAB-oprM, EDDHA, OD600 growth, 28 h; at 100 µM (top of the series)
Summary of the method: (§1)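 System: overnight bacterial culture diluted to OD600 0.05 as inoculum; Buffer or medium: succinate M9 medium, pH 7.0, containing 2 µM EDDHA; Dosing: pin-transferred compound series, final 100 µM down to 15 nM; Incubation: 28 h compound exposure at 30 °C, humidified.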

Compound | activity change, negative = growth inhibition
COCCOCCC(C#N)c1ccc(Cl)cc1 (configuration not stated) | -10% (inactive)
CN(C)CCCC(C#N)c1ccc(Cl)cc1 (configuration not stated) | -0.114% (inactive)
Clc1ccc(C(c2cccc(Cl)n2)c2nn[nH]n2)cc1 (configuration not stated) | 11.2% (inactive)
N#CC(c1ccc(C(F)(F)F)c(Cl)n1)c1ccccc1OC(F)(F)F (configuration not stated) | -25.9% (inactive)

Tested on: P. aeruginosa PAK mexAB-oprM, EDDHA, OD600 growth, 28 h
Experiment: as above
Details: not given
Summary of the method: as §1

Compound | AC35 [µM]
N#CC(c1ccc(Cl)cc1)c1cccc(C(F)(F)F)n1 (configuration not stated) | 1.45
CCCCC(C#N)c1ccc(F)cc1 (configuration not stated) | 33.5
N#CC(c1ccc(Cl)cc1)c1ccccn1 (configuration not stated) | 5.72
N#CC(c1cccc(Cl)n1)c1ccc(Cl)cc1F (configuration not stated) | 1.52
CN(C)CCCC(C#N)c1ccc(F)cc1 (configuration not stated) | 6.4
N#CC(c1cccc(C(F)(F)F)n1)c1ccc(Cl)cc1F (configuration not stated) | 2.45
CCCCC(c1ccc(Cl)cc1)c1nn[nH]n1 (configuration not stated) | 25.2
COCCC(C#N)c1ccc(F)cc1 (configuration not stated) | 28.3
N#CC(c1ccc(Cl)cc1)c1cccc(Cl)n1 (configuration not stated) | 1.97
COCCOCCC(C#N)c1ccc(F)cc1 (configuration not stated) | 5.24
N#CC(c1ccc(F)cc1)c1cccc(Cl)n1 (configuration not stated) | 2.09
N#CC1c2ccc(Cl)cc2CCc2cccnc21 (configuration not stated) | 32.8
CCCCC(C#N)c1ccc(F)cn1 (configuration not stated) | 18.7
COCCC(C#N)c1ccc(Cl)cc1 (configuration not stated) | 40.2
N#Cc1cccc(C(C#N)c2ccc(F)cc2)n1 (configuration not stated) | 8.88
N#CC(c1ccc(F)cc1)c1cccc(C(F)(F)F)n1 (configuration not stated) | 0.839
CCCCC(C#N)c1ccc(Cl)cn1 (configuration not stated) | 42.3
N#CC(c1ccc(Cl)cc1)c1ncccc1Cl (configuration not stated) | 0.923
